# Tests used:
# [1] = folding enthalpy; higher = less favourable; fluorescence melt of hairpins on a sequencing array, two-state fit; conditions: sodium 0.088 M
# Outline: (§1)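 Library hairpins on a sequenced MiSeq flow cell carried annealed Cy3 and quencher oligos, and their Cy3 fluorescence was imaged in 50 mM Na-HEPES pH 8.0 with 25 mM NaCl, in 2.5 °C steps up to 60 °C. Signals were normalised to Cy3 before quenching and to control constructs. Melting temperature and folding enthalpy were obtained from bootstrapped two-state fits, combined by inverse-variance weighting across four replicates, and the fitted temperatures were then raised by 9.35 °C to match UV melts.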
# [2] = melting temperature; fluorescence melt of hairpins on a sequencing array, two-state fit, raised by 9.35 °C to match UV melts; conditions: sodium 0.088 M
# Outline: as §1
sequence,measurement,setting,value
GTTTATGGAAACATAAGC (.(((((....))))).),folding enthalpy,[1],-20.8 kcal/mol
same,Tm,[2],33.7 °C
GTTTATGGAAACATAGAC ((.((((....)))).)),folding enthalpy,[1],-23.7 kcal/mol
same,Tm,[2],32.2 °C
GTTTATGGAAACGTAAAC (((((.(....).))))),folding enthalpy,[1],-30 kcal/mol
same,Tm,[2],37.5 °C
GTTTCAACGAAAGTTAAC (((..(((....)))))),folding enthalpy,[1],-15.8 kcal/mol
same,Tm,[2],35.5 °C
GTTTCACGAAAGTGAAC (((.(((....)))))),folding enthalpy,[1],-14.4 kcal/mol
same,Tm,[2],49.4 °C
GTTTCCGAAAGGACAAAC ((((((....)))..))),folding enthalpy,[1],-9.58 kcal/mol
same,Tm,[2],26.1 °C
GTTTCCGAAAGGACGAAC ((((((....)))..))),folding enthalpy,[1],-9.15 kcal/mol
same,Tm,[2],21.9 °C
GTTTCCGAAAGGAGGAAC ((((((....)))..))),folding enthalpy,[1],-9.8 kcal/mol
same,Tm,[2],27.4 °C
GTTTCGCGAAAGCGAAC (((.(((....)))))),folding enthalpy,[1],-10.4 kcal/mol
same,Tm,[2],53.9 °C
GTTTCGCGAAAGCGGAAC (((.(((....))).))),folding enthalpy,[1],-23.4 kcal/mol
same,Tm,[2],59.2 °C
GTTTCGGGAAACCGAAAC (((((((....))))))),folding enthalpy,[1],-40.2 kcal/mol
same,Tm,[2],62.5 °C
GTTTCGGGAAACTGAGAC ((.((.(....).)).)),folding enthalpy,[1],-13.2 kcal/mol
same,Tm,[2],35.7 °C
GTTTCGGGAAACTGGAAC (((.(.(....).).))),folding enthalpy,[1],-13.5 kcal/mol
same,Tm,[2],39.8 °C
GTTTCTCGAAAGAGAAC (((.(((....)))))),folding enthalpy,[1],-17.1 kcal/mol
same,Tm,[2],42.4 °C
GTTTCTCGAAAGAGGAAC (((.(((....))).))),folding enthalpy,[1],-34.7 kcal/mol
same,Tm,[2],49.1 °C
GTTTCTGGAAACGGAAAC (((((.(....).))))),folding enthalpy,[1],-31.8 kcal/mol
same,Tm,[2],45.5 °C
GTTTGAACGAAAGTTAAC (((..(((....)))))),folding enthalpy,[1],-12.3 kcal/mol
same,Tm,[2],24.4 °C
GTTTGAGGAAACTTAAGC (.((.((....)).)).),folding enthalpy,[1],-13.9 kcal/mol
same,Tm,[2],31.9 °C
GTTTGCGAAAGCAGTAAC ((((((....)))..))),folding enthalpy,[1],-12.9 kcal/mol
same,Tm,[2],30.6 °C
GTTTGCGGAAACGCGAAC (((.(((....))).))),folding enthalpy,[1],-35.7 kcal/mol
same,Tm,[2],56.9 °C
GTTTGCGGAAACGTAAAC ((((.((....)).)))),folding enthalpy,[1],-32.3 kcal/mol
same,Tm,[2],48.6 °C
GTTTGGAAACAAAC (((((....))))),folding enthalpy,[1],-24.5 kcal/mol
same,Tm,[2],45.6 °C
GTTTGGCCGAAAGGCAAC (((..(((....)))))),folding enthalpy,[1],-11.5 kcal/mol
same,Tm,[2],37.7 °C
GTTTGGGAAACCAAAC ((((((....)))))),folding enthalpy,[1],-39.5 kcal/mol
same,Tm,[2],53.2 °C
GTTTGGGGAAACCCGAAC (((.(((....))).))),folding enthalpy,[1],-36.5 kcal/mol
same,Tm,[2],49.3 °C
GTTTGTGAAAACAAAC ((((((....)))))),folding enthalpy,[1],-37.6 kcal/mol
same,Tm,[2],53.7 °C
GTTTGTGGAAACACAAGC (.(((((....))))).),folding enthalpy,[1],-23.1 kcal/mol
same,Tm,[2],45.1 °C
GTTTGTGGAAACACGAAC (((.(((....))).))),folding enthalpy,[1],-36 kcal/mol
same,Tm,[2],49 °C
GTTTTACCGAAAGGTAAC (((..(((....)))))),folding enthalpy,[1],-12.3 kcal/mol
same,Tm,[2],33.6 °C
GTTTTACGAAAGTAGAAC (((.(((....))).))),folding enthalpy,[1],-29.2 kcal/mol
same,Tm,[2],41.2 °C
GTTTTAGGAAACTAAGAC ((.((((....)))).)),folding enthalpy,[1],-15.7 kcal/mol
same,Tm,[2],29 °C
GTTTTCCGAAAGGATAAC (((.(((....))).))),folding enthalpy,[1],-28.4 kcal/mol
same,Tm,[2],44.9 °C
GTTTTCGGAAACGGAAAC ((((.((....)).)))),folding enthalpy,[1],-27.1 kcal/mol
same,Tm,[2],47.1 °C
GTTTTGACGAAAGTCAAC (((..(((....)))))),folding enthalpy,[1],-11.5 kcal/mol
same,Tm,[2],34.6 °C
GTTTTGCGAAAGCAGAAC (((.(((....))).))),folding enthalpy,[1],-29.9 kcal/mol
same,Tm,[2],51.4 °C
GTTTTGGGAAACCAGAAC (((.(((....))).))),folding enthalpy,[1],-26.9 kcal/mol
same,Tm,[2],38.1 °C
GTTTTTGGAAACGAAAAC (((((.(....).))))),folding enthalpy,[1],-31.3 kcal/mol
same,Tm,[2],40.4 °C
TACCCGAAAGGGTA (((((....))))),folding enthalpy,[1],-14.4 kcal/mol
same,Tm,[2],66.1 °C
TAGACGAAAGTCTA (((((....))))),folding enthalpy,[1],-15.3 kcal/mol
same,Tm,[2],50.9 °C
TAGAGGAAACTCTA (((((....))))),folding enthalpy,[1],-8.94 kcal/mol
same,Tm,[2],32.1 °C
TATACGAAAGTATA (((((....))))),folding enthalpy,[1],-14.9 kcal/mol
same,Tm,[2],42.1 °C
TATCGGAAACGATA (((((....))))),folding enthalpy,[1],-17.8 kcal/mol
same,Tm,[2],43 °C
TATGGGAAACCATA (((((....))))),folding enthalpy,[1],-14.9 kcal/mol
same,Tm,[2],37.2 °C
TCACAGAAATGTGA (((((....))))),folding enthalpy,[1],-14.6 kcal/mol
same,Tm,[2],39.8 °C
TCAGTGAAAACTGA (((((....))))),folding enthalpy,[1],-16.9 kcal/mol
same,Tm,[2],42.6 °C
TCATCGAAAGATGA (((((....))))),folding enthalpy,[1],-22.9 kcal/mol
same,Tm,[2],49.7 °C
TCATGGAAACATGA (((((....))))),folding enthalpy,[1],-24.5 kcal/mol
same,Tm,[2],39.8 °C
TCCAGGAAACTGGA (((((....))))),folding enthalpy,[1],-22.8 kcal/mol
same,Tm,[2],46 °C
TCCTGGAAACAGGA (((((....))))),folding enthalpy,[1],-18.4 kcal/mol
same,Tm,[2],45.5 °C
TCGTGGAAACACGA (((((....))))),folding enthalpy,[1],-18.3 kcal/mol
same,Tm,[2],53.7 °C
TCGTTGAAAAACGA (((((....))))),folding enthalpy,[1],-20.3 kcal/mol
same,Tm,[2],44.7 °C
TCTCAGAAATGAGA (((((....))))),folding enthalpy,[1],-12.2 kcal/mol
same,Tm,[2],31.1 °C
TCTGAGAAATCAGA (((((....))))),folding enthalpy,[1],-11.1 kcal/mol
same,Tm,[2],33.4 °C
TGAGTGAAAACTCA (((((....))))),folding enthalpy,[1],-18.3 kcal/mol
same,Tm,[2],42.4 °C
TGCGTGAAAACGCA (((((....))))),folding enthalpy,[1],-18.1 kcal/mol
same,Tm,[2],66.2 °C
TGTCAGAAATGACA (((((....))))),folding enthalpy,[1],-17.6 kcal/mol
same,Tm,[2],40.2 °C
TGTCTGAAAAGACA (((((....))))),folding enthalpy,[1],-20.4 kcal/mol
same,Tm,[2],47.2 °C
TGTGAGAAATCACA (((((....))))),folding enthalpy,[1],-18.3 kcal/mol
same,Tm,[2],38.9 °C
TGTGTGAAAACACA (((((....))))),folding enthalpy,[1],-20 kcal/mol
same,Tm,[2],49 °C
TGTTCGAAAGAACA (((((....))))),folding enthalpy,[1],-17.1 kcal/mol
same,Tm,[2],52.3 °C
TTAGCGAAAGCTAA (((((....))))),folding enthalpy,[1],-16.2 kcal/mol
same,Tm,[2],51.2 °C
TTCGTGAAAACGAA (((((....))))),folding enthalpy,[1],-20.2 kcal/mol
same,Tm,[2],46.4 °C
TTCTCGAAAGAGAA (((((....))))),folding enthalpy,[1],-15.2 kcal/mol
same,Tm,[2],49.1 °C
TTGGTGAAAACCAA (((((....))))),folding enthalpy,[1],-15.8 kcal/mol
same,Tm,[2],44.8 °C
TTGTGGAAACACAA (((((....))))),folding enthalpy,[1],-19.7 kcal/mol
same,Tm,[2],40.4 °C
TTTGGGAAACCAAA (((((....))))),folding enthalpy,[1],-13.6 kcal/mol
same,Tm,[2],38.2 °C
